Laboratory results reported in ChEMBL document CHEMBL1156296, “Development of novel, highly potent inhibitors of V-RAF murine sarcoma viral oncogene homologue B1 (BRAF): increasing cellular potency through optimization of a distal heteroaromatic group” (J Med Chem, 2010).

Tests used:
[1] = target: T1, Serine/threonine-protein kinase B-raf (Homo sapiens, UniProt P15056, V600E); experiment: Inhibition of human BRAF V600E mutant expressed in baculovirus system
Outline: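 Isolated purified V600E BRAF kinase with a 45 min incubation. Enzyme inhibition measured and IC50 derived. Run in triplicate, with one compound measured once.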

[2] = target: T1, Serine/threonine-protein kinase B-raf; experiment: Inhibition of BRAF V600E mutant ERK phosphorylation in human WM266.4 cells; assay type: cell-based
Outline: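 WM266.4 melanoma cells, which carry mutant V600E BRAF, exposed to inhibitor for 6 h. ERK phosphorylation (pERK) measured and IC50 derived. Run in triplicate, with a few compounds measured once.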

[3] = Growth inhibition of human WM266.4 cells expressing BRAF V600E mutant after 5 days by SRB assay; assay type: functional; settings: WM 266-4, 120 h
[4] = Oral bioavailability in BALB/cAnNCrl mouse at 10 mg/kg; assay type: ADME, organism-based; settings: in vivo
Outline: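 Female BALB/cAnNCrl mice, at least 6 weeks old. The oral arm was gavage at 10 mL/kg in DMSO/water 1:19. The iv arm was 2 mg/kg (~4 μmol/kg) at 10 mL/kg in DMSO/Tween-20/water 10:1:89, sampled at seven or eight points from 5 min to 18 or 24 h. Three mice per time point, terminal cardiac blood, plasma.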

[5] = Half life in BALB/cAnNCrl mouse at 10 mg/kg, po; assay type: ADME, organism-based; design: dose 10 mg/kg, route oral; settings: in vivo
Outline: (§1)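 Female BALB/cAnNCrl mice, at least 6 weeks old, dosed once by oral gavage at 10 mL/kg in DMSO/water 1:19 v/v. Blood was taken at six or eight time points from 15 min to 18 or 24 h, three mice per time point, by terminal cardiac puncture under halothane or isoflurane into heparinized syringes. Plasma was snap frozen and stored at -70 °C.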

[6] = Cmax in BALB/cAnNCrl mouse at 10 mg/kg, po; assay type: ADME, organism-based; design: dose 10 mg/kg, route oral; settings: in vivo; outline: as §1
[7] = Tmax in BALB/cAnNCrl mouse at 10 mg/kg, po; assay type: ADME, organism-based; design: dose 10 mg/kg, route oral; settings: in vivo; outline: as §1

T1 sequence (P15056 2-766 V600E limits assumed): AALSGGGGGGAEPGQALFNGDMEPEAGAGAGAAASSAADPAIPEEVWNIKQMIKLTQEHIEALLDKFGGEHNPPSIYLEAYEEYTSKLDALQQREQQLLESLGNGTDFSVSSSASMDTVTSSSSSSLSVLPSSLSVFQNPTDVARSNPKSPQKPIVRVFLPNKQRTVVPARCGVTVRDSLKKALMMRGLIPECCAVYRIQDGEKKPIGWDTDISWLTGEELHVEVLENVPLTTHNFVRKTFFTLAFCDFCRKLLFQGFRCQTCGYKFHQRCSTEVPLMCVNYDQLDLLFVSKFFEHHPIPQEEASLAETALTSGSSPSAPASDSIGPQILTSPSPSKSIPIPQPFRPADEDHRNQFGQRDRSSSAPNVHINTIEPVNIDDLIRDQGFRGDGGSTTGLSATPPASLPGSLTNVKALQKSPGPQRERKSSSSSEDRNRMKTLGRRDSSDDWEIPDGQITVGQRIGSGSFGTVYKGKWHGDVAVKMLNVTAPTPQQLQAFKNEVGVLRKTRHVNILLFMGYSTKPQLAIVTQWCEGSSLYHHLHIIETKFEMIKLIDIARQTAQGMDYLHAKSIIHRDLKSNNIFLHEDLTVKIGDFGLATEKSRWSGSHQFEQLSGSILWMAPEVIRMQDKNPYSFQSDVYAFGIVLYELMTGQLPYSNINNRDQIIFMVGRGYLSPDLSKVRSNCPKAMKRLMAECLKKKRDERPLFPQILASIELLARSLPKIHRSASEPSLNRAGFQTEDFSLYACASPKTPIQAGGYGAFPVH

| Structure (SMILES) | IC50 [1] [nM] | IC50 [2] [nM] | GI50 [3] [nM] | bioavailability [4] [%] | half-life [5] [h] | Cmax [6] [µM] | Tmax [7] [h] |
| --- | --- | --- | --- | --- | --- | --- | --- |
| Cc1ccc(-n2nc(C(C)(C)C)cc2NC(=O)Nc2ccc(Sc3ccnc4[nH]c(=O)[nH]c34)cc2)cc1 | 2200 | 234 | 259 |  |  |  |  |
| Cn1c(=O)[nH]c2nccc(Oc3ccc(NC(=O)Nc4cc(C(C)(C)C)nn4-c4ccc(F)cc4)c4ccccc34)c21 | 313 | 35 | 47 |  |  |  |  |
| Cn1c(=O)[nH]c2nccc(Oc3ccc(NC(=O)Nc4cc(C(C)(C)C)nn4-c4ccc(F)cc4)cc3)c21 | 135 | 1360 | 497 |  |  |  |  |
| Cn1nc(C(C)(C)C)cc1NC(=O)Nc1ccc(Oc2ccnc3c2[nH]c(=O)n3C)cc1 | 258 | 2900 | 1920 |  |  |  |  |
| Cc1ccc(-n2nc(C(C)(C)C)cc2NC(=O)Nc2ccc(Oc3ccnc4c3[nH]c(=O)n4C)cc2F)cn1 | 530 | 62 | 240 | 17 | 12.6 | 18 | 0.25 |
| Cc1ccc(-n2nc(C(C)(C)C)cc2NC(=O)Nc2ccc(Oc3ccnc4[nH]c(=O)n(C)c34)cc2)cc1 | 202 | 90 | 66 | 34 | 3.4 | 39.6 | 1 |
| Cc1ccc(-n2nc(C(C)(C)C)cc2NC(=O)Nc2ccc(Oc3ccnc4c3[nH]c(=O)n4C)cc2)cc1 | 1190 | 54 | 27 | 30 | 3.4 | 22.7 | 1 |
| CC(C)(C)c1cc(NC(=O)Nc2ccc(Oc3ccnc4[nH]c(=O)[nH]c34)cc2)n(-c2ccc(Cl)cc2)n1 | 140 | 350 | 530 |  |  |  |  |
| Cn1c(=O)[nH]c2nccc(Oc3ccc(NC(=O)Nc4cc(C(C)(C)C)nn4-c4ccccc4)cc3)c21 | 215 | 164 | 145 |  |  |  |  |
| Cn1nc(C(C)(C)C)cc1NC(=O)Nc1ccc(Oc2ccnc3[nH]c(=O)[nH]c23)c2ccccc12 | 11 | 2300 | 670 |  |  |  |  |
| Cn1c(=O)[nH]c2nccc(Oc3ccc(NC(=O)Nc4cc(C5CC5)nn4-c4ccccc4)cc3)c21 | 143 | 18200 | 3700 |  |  |  |  |
| CC(C)(C)c1cc(NC(=O)Nc2ccc(Oc3ccnc4[nH]c(=O)[nH]c34)c3ccccc23)n(-c2ccccc2)n1 | 510 | 35 | 34 |  |  |  |  |
| Cn1nc(C(C)(C)C)cc1NC(=O)Nc1ccc(Oc2ccnc3[nH]c(=O)[nH]c23)cc1 | 33 | 28000 | 12900 |  |  |  |  |
| Cc1ccc(-n2nc(C(C)(C)C)cc2NC(=O)Nc2ccc(Oc3ccnc4c3[nH]c(=O)n4C)c3ccccc23)cc1 | 6300 | 70 | 1090 |  |  |  |  |
| CC(C)c1cc(NC(=O)Nc2ccc(Oc3ccnc4[nH]c(=O)[nH]c34)cc2)n(-c2ccccc2)n1 | 42 | 1970 | 1170 |  |  |  |  |
| Cc1ccc(-n2nc(C(C)(C)C)cc2NC(=O)Nc2ccc(Oc3ccnc4[nH]c(=O)[nH]c34)c3ccccc23)cc1 | 670 | 14 | 31 |  |  |  |  |
| Cn1c(=O)[nH]c2nccc(Oc3ccc(NC(=O)Nc4cc(C(C)(C)C)nn4-c4cccnc4)cc3)c21 | 390 | 830 | 590 |  |  |  |  |
| Cc1ccc(-n2nc(C(C)(C)C)cc2NC(=O)Nc2ccc(Oc3ccnc4c3n(C)c(=O)n4C)cc2)cc1 | 1800 | 190 | 210 |  |  |  |  |
| CC(C)(C)c1cc(NC(=O)Nc2ccc(Oc3ccnc4[nH]c(=O)[nH]c34)cc2)n(-c2ccc(F)cc2)n1 | 124 | 411 | 540 |  |  |  |  |

| Structure (SMILES) | IC50 [1] [nM] | IC50 [2] [nM] | GI50 [3] [nM] | bioavailability [4] [%] | half-life [5] [h] | Cmax [6] [µM] | Tmax [7] [h] |
| --- | --- | --- | --- | --- | --- | --- | --- |
| CC(C)(C)c1cc(NC(=O)Nc2ccc(Oc3ccnc4[nH]c(=O)[nH]c34)c3ccccc23)n(-c2ccc(F)cc2)n1 | 240 | 203 | 20 |  |  |  |  |
| Cn1c(=O)[nH]c2c(Oc3ccc(NC(=O)Nc4cc(C(C)(C)C)nn4-c4ccccc4)c4ccccc34)ccnc21 | 6900 | 27 | 167 |  |  |  |  |
| CC(C)(C)c1cc(NC(=O)Nc2ccc(Oc3ccnc4[nH]c(=O)[nH]c34)cc2)n(C(C)(C)C)n1 | 1190 | 33000 | 26000 |  |  |  |  |
| CC(C)(C)c1cc(NC(=O)Nc2ccc(Oc3ccnc4[nH]c(=O)[nH]c34)cc2)n(-c2ccc(F)cc2F)n1 | 104 | 1190 | 1230 |  |  |  |  |
| Cn1nc(C(C)(C)C)cc1NC(=O)Nc1ccc(Oc2ccnc3[nH]c(=O)n(C)c23)cc1 | 84 | 14100 | 4200 |  |  |  |  |
| CC(C)(C)c1cc(NC(=O)Nc2ccc(Oc3ccnc4[nH]c(=O)[nH]c34)cc2)n(-c2ccccn2)n1 | 210 | 6400 | 3400 |  |  |  |  |
| O=C(Nc1ccc(Oc2ccnc3[nH]c(=O)[nH]c23)cc1)Nc1nnc(C2CCCO2)s1 (stereo not drawn) | 170 | 58000 | 48900 |  |  |  |  |
| Cc1ccc(-n2nc(C(C)(C)C)cc2NC(=O)Nc2ccc(Oc3ccnc4c3n(C)c(=O)n4C)cc2F)cc1 | 1130 | 52 | 320 | 31 | 9.4 | 8.12 | 0.5 |
| CC(C)(C)c1cc(NC(=O)Nc2ccc(Sc3ccnc4[nH]c(=O)[nH]c34)cc2)n(-c2ccccc2)n1 | 215 | 70 | 12 |  |  |  |  |
| CCCn1nc(C(C)(C)C)cc1NC(=O)Nc1ccc(Oc2ccnc3[nH]c(=O)[nH]c23)cc1 | 83 | 10800 | 9500 |  |  |  |  |
| Cn1nc(C(C)(C)C)cc1NC(=O)Nc1ccc(Oc2ccnc3[nH]c(=O)n(C)c23)c2ccccc12 | 99 | 383 | 161 |  |  |  |  |
| CC(C)(C)c1csc(NC(=O)Nc2ccc(Oc3ccnc4[nH]c(=O)[nH]c34)cc2)n1 | 7800 |  | 10400 |  |  |  |  |
| Cc1cc(NC(=O)Nc2ccc(Oc3ccnc4[nH]c(=O)[nH]c34)cc2)n(-c2ccc(Cl)cc2)n1 | 290 | 70000 | 21000 |  |  |  |  |
| CSc1cc(Oc2ccnc3[nH]c(=O)[nH]c23)ccc1NC(=O)Nc1cc(C(C)(C)C)nn1-c1ccc(C)cc1 | 76 | 56 | 16 |  |  |  |  |
| Cn1nc(C(C)(C)C)cc1NC(=O)Nc1ccc(Oc2ccnc3c2[nH]c(=O)n3C)c2ccccc12 | 197 | 470 | 470 |  |  |  |  |
| CC(C)(C)c1cc(NC(=O)Nc2ccc(Oc3ccnc4[nH]c(=O)[nH]c34)cc2)n(Cc2ccccc2)n1 | 147 | 13400 | 10100 |  |  |  |  |
| Cn1c(=O)n(C)c2c(Oc3ccc(NC(=O)Nc4cc(C(C)(C)C)nn4-c4ccccc4)c(F)c3)ccnc21 | 1090 | 122 | 33 | 59 | 2.1 | 4.44 | 0.5 |
| Cc1ccc(-n2nc(C(F)(F)F)cc2NC(=O)Nc2ccc(Oc3ccnc4[nH]c(=O)n(C)c34)cc2)cc1 | 176 | 3200 | 1890 |  |  |  |  |
| Cn1c(=O)[nH]c2c(Oc3ccc(NC(=O)Nc4cc(C(C)(C)C)nn4-c4ccccc4)cc3)ccnc21 | 880 | 130 | 61 |  |  |  |  |
